Assay results taken from paper PMC6045484 (ACS Omega, 2018).
≈ marks a conversion by molar mass, not a printed value.

Experiments:
[1] = tested on: M. intracellulare (ATCC23068); assay: in vitro antibacterial activity, modified alamarBlue procedure; format: cell-based, Mycobacterium intracellulare; details: Mycobacterium intracellulare; for IC50: ATCC23068, read-out: IC50 (concentration that affords 50% growth inhibition), M. intracellulare; for MBC: ATCC23068, read-out: MBC (minimum bactericidal concentration), M. intracellulare; for MIC: ATCC23068, read-out: MIC, M. intracellulare
How it was run: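 Modified alamarBlue microplate method. Test compound serially diluted in 20% DMSO/saline, duplicate wells, up to 20 μg/mL. Inoculum 2.0 × 10^6 CFU/mL in Middlebrook 7H9 with OADC, pH 7.3, containing 5% alamarBlue. Incubated 70–74 h at 37 °C, 10% CO2; fluorescence 544ex/590em read before and after. MIC: no blue-to-pink change. MBC by subculturing blue wells on agar. Ciprofloxacin control.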

C. albicans ATCC90028 = assay: in vitro antifungal activity; format: cell-based, Candida albicans; details: Candida albicans; for IC50: ATCC90028, read-out: C. albicans IC50; for MFC: ATCC90028, read-out: C. albicans MFC; for MIC: ATCC90028, read-out: C. albicans MIC
How it was run: (§1)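 Modified NCCLS broth method in Sabouraud dextrose. Inoculum set by OD630 to 1.5 × 10^3 CFU/mL. Test compound serially diluted in 20% DMSO/saline, duplicate wells, up to 20 μg/mL. Incubated 70–74 h at 35 °C; 530 nm read before and after. IC50 is 50% growth inhibition; MIC is no detectable growth. MFC from clear wells subcultured on agar. Amphotericin B control.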

MRSA (ATCC33591) = assay: in vitro antibacterial activity; format: cell-based, methicillin-resistant Staphylococcus aureus; details: Staphylococcus aureus, ATCC33591|MRSA, read-out: MIC, MRSA
How it was run: (§2)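 Test compound serially diluted in 20% DMSO/saline and plated in duplicate, up to 20 μg/mL. Inoculum in cation-adjusted Mueller–Hinton broth, pH 7.3, set by OD630 to 5 × 10^5 CFU/mL. Incubated 16–20 h at 35 °C; 530 nm read before and after. IC50 is 50% growth inhibition; MIC is no detectable growth. MBC from clear wells subcultured on agar. Ciprofloxacin control.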

C. neoformans ATCC90113 = assay: in vitro antifungal activity; format: cell-based, Cryptococcus neoformans; details: Cryptococcus neoformans; for IC50: ATCC90113, read-out: C. neoformans IC50; for MFC: ATCC90113, read-out: C. neoformans MFC; for MIC: ATCC90113, read-out: C. neoformans MIC
How it was run: as §1

P. falciparum (W2) = assay: in vitro antimalarial activity, plasmodial LDH; format: cell-based, Plasmodium falciparum; details: Plasmodium falciparum, W2, 72 h, read-out: P. falciparum (W2) IC50, CQ-resistant W2 strain, 72 h
How it was run: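 P. falciparum-infected erythrocytes (2% parasitemia, 2% hematocrit) in RPMI 1640 with 10% human serum and 60 μg/mL amikacin. Exposed to test compound dilutions for 72 h at 37 °C under 90% N2/5% O2/5% CO2. LDH measured with Malstat reagent (30 min, room temperature), then NBT/PES for 1 h in the dark, stopped with 5% acetic acid, read at 650 nm. IC50 from dose-response curves.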

A. fumigatus ATCC 90906 = assay: in vitro antifungal activity; format: cell-based, Aspergillus fumigatus; details: Aspergillus fumigatus; for IC50: ATCC90906, read-out: A. fumigatus IC50; for MFC: ATCC90906, read-out: A. fumigatus MFC; for MIC: ATCC90906, read-out: A. fumigatus MIC
How it was run: as §1

[2] = tested on: SK-MEL, KB, BT-549, SK-OV-3, VERO and LLC-PK1 cells; assay: cytotoxicity, neutral red uptake assay; format: cell-based, mammalian; details: highest test concentration 4760 ng/mL
How it was run: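 Cells seeded at 25 000/well and allowed 24 h to reach confluence. Test compound was then added and incubated 48 h. Viable cells were counted by a modified neutral red uptake method. The panel was four human cancer lines and two noncancerous mammalian kidney lines. Doxorubicin served as positive control and DMSO as negative control.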

SA (ATCC29213) = assay: in vitro antibacterial activity; format: cell-based; details: Staphylococcus aureus; for IC50: ATCC29213, read-out: IC50 (concentration that affords 50% growth inhibition), SA; for MBC: ATCC29213, read-out: MBC (minimum bactericidal concentration), SA; for MIC: ATCC29213, read-out: MIC, SA
How it was run: as §2

[3] = tested on: L. donovani promastigotes; assay: in vitro antileishmanial activity, alamarBlue assay; format: cell-based, Leishmania donovani; details: Leishmania donovani, 48 h; for IC50: read-out: L. donovani IC50, promastigotes, 48 h; for IC90: read-out: L. donovani IC90, promastigotes, 48 h
P. falciparum (D6) = assay: in vitro antimalarial activity, plasmodial LDH; format: cell-based, Plasmodium falciparum; details: Plasmodium falciparum, D6, 72 h, read-out: P. falciparum (D6) IC50

Row | Structure (SMILES) | IC50 [1] | MBC [1] | MIC [1] | IC50 (C. albicans ATCC90028) | MFC (C. albicans ATCC90028) | MIC (C. albicans ATCC90028) | MIC (MRSA (ATCC33591)) | IC50 (C. neoformans ATCC90113) | MFC (C. neoformans ATCC90113) | MIC (C. neoformans ATCC90113) | IC50 (P. falciparum (W2)) | IC50 (A. fumigatus ATCC 90906) | MFC (A. fumigatus ATCC 90906) | MIC (A. fumigatus ATCC 90906) | cytotoxicity CTX [2] | IC50 (SA (ATCC29213)) | MBC (SA (ATCC29213)) | MIC (SA (ATCC29213)) | IC50 [3] | IC90 [3] | also measured
1 | CCCCCCOc1c(OC)cc(NC(C)CCCN)c2nc(C(C)(C)C)cc(C)c12 (stereo not drawn) [compound 52, N^4-(5-Hexyloxy-2-tert-butyl-6-methoxy-4-methylquinolin-8-yl)pentane-1,4-diamine] | 3.43 µg/mL (≈ 7.98 µM) | 5 µg/mL (≈ 11.6 µM) | 5 µg/mL (≈ 11.6 µM) | 5.91 µg/mL (≈ 13.8 µM) | 10 µg/mL (≈ 23.3 µM) | 10 µg/mL (≈ 23.3 µM) | 5 µg/mL (≈ 11.6 µM) | 0.84 µg/mL (≈ 1.96 µM) | 2.5 µg/mL (≈ 5.82 µM) | 1.25 µg/mL (≈ 2.91 µM) | > 4.76 µg/mL | 19 µg/mL (≈ 44.2 µM) | > 20 µg/mL | > 20 µg/mL | NC (NC, not cytotoxic up to 4760 ng/mL (4.76 μg/mL)) | 2.83 µg/mL (≈ 6.59 µM) | 5 µg/mL (≈ 11.6 µM) | 5 µg/mL (≈ 11.6 µM) | 1.77 µg/mL (≈ 4.12 µM) | 2.55 µg/mL (≈ 5.94 µM) | IC50 (P. falciparum (D6)): > 4.76 µg/mL
2 | CCCCCCCOc1c(OC)cc(NC(C)CCCN)c2nc(C(C)(C)C)cc(C)c12 (stereo not drawn) [compound 53, N^4-(5-Heptyloxy-2-tert-butyl-6-methoxy-4-methylquinolin-8-yl)pentane-1,4-diamine] | 3.12 µg/mL (≈ 7.03 µM) | 5 µg/mL (≈ 11.3 µM) | 5 µg/mL (≈ 11.3 µM) | 5.06 µg/mL (≈ 11.4 µM) | 10 µg/mL (≈ 22.5 µM) | 10 µg/mL (≈ 22.5 µM) | 2.5 µg/mL (≈ 5.63 µM) | 0.67 µg/mL (≈ 1.51 µM) | 1.25 µg/mL (≈ 2.82 µM) | 1.25 µg/mL (≈ 2.82 µM) | 1.3 µg/mL (≈ 2.93 µM) | 19.3 µg/mL (≈ 43.5 µM) | > 20 µg/mL | > 20 µg/mL | NC (NC, not cytotoxic up to 4760 ng/mL (4.76 μg/mL)) | 1.33 µg/mL (≈ 3 µM) | 5 µg/mL (≈ 11.3 µM) | 2.5 µg/mL (≈ 5.63 µM) | 0.84 µg/mL (≈ 1.89 µM) | 1.95 µg/mL (≈ 4.4 µM) | IC50 (P. falciparum (D6)): 2 µg/mL (≈ 4.51 µM)
3 | CCCCCCCCOc1c(OC)cc(NC(C)CCCN)c2nc(C(C)(C)C)cc(C)c12 (stereo not drawn) [compound 54, N^4-(5-Octyloxy-2-tert-butyl-6-methoxy-4-methylquinolin-8-yl)pentane-1,4-diamine] | 18.6 µg/mL (≈ 40.6 µM) | > 20 µg/mL | > 20 µg/mL | > 20 µg/mL | > 20 µg/mL | > 20 µg/mL | > 20 µg/mL | 9.96 µg/mL (≈ 21.8 µM) | > 20 µg/mL | > 20 µg/mL | > 4.76 µg/mL | > 20 µg/mL | > 20 µg/mL | > 20 µg/mL | NC (NC, not cytotoxic up to 4760 ng/mL (4.76 μg/mL)) | > 20 µg/mL | > 20 µg/mL | > 20 µg/mL | 9.74 µg/mL (≈ 21.3 µM) | 15.6 µg/mL (≈ 34 µM) | IC50 (P. falciparum (D6)): > 4.76 µg/mL
4 | COc1cc(NC(C)CCCN)c2nc(C(C)(C)C)ccc2c1Oc1ccc(Cl)c(Cl)c1 (stereo not drawn) [compound 55, N^4-(2-tert-Butyl-5-(3,4-dichlorophenoxy)-6-methoxyquinolin-8-yl)pentane-1,4-diamine] | 9.51 µg/mL (≈ 20 µM) | 20 µg/mL (≈ 42 µM) | 20 µg/mL (≈ 42 µM) | > 20 µg/mL | > 20 µg/mL | > 20 µg/mL | 10 µg/mL (≈ 21 µM) | 3.18 µg/mL (≈ 6.67 µM) | 5 µg/mL (≈ 10.5 µM) | 5 µg/mL (≈ 10.5 µM) | 0.13 µg/mL (≈ 0.273 µM) | > 20 µg/mL | > 20 µg/mL | > 20 µg/mL | NC (NC, not cytotoxic up to 4760 ng/mL (4.76 μg/mL)) | 5.96 µg/mL (≈ 12.5 µM) | 10 µg/mL (≈ 21 µM) | 10 µg/mL (≈ 21 µM) | 11 µg/mL (≈ 23.1 µM) | > 40 µg/mL | IC50 (P. falciparum (D6)): 0.14 µg/mL (≈ 0.294 µM)
